Data published in ChEMBL document CHEMBL2385057 (Bioorg Med Chem Lett, 2013).

Tested on: not listed separately
Assay: Fraction unbound in brain of medial meniscal transection rat osteoarthritis pain model at 10 mg/kg, sc administered on day 28 post medial meniscal transection surgery measured at 1 hr to 3 hrs
Assay type: ADME, organism-based
Set-up: dose 10 mg/kg, route subcutaneous
Details: not given

| fraction unbound | SMILES |
| --- | --- |
| 0.009 | COc1ncc(-c2cc(C3=Nc4c(C(C)(C)C)nn(CCO)c4C(=O)NC3)ccc2OC)cn1 |

Tested on: Brain
Assay: Total drug level in brain of medial meniscal transection rat osteoarthritis pain model at 10 mg/kg, sc administered on day 28 post medial meniscal transection surgery measured at 1 hr to 3 hrs
Assay type: ADME, organism-based
Set-up: dose 10 mg/kg, route subcutaneous
Details: read-out: Drug uptake, in vivo

| concentration | SMILES |
| --- | --- |
| 475 nM | COc1ncc(-c2cc(C3=Nc4c(C(C)(C)C)nn(CCO)c4C(=O)NC3)ccc2OC)cn1 |

Tested on: not listed separately
Assay: Fraction unbound in plasma of medial meniscal transection rat osteoarthritis pain model at 10 mg/kg, sc administered on day 28 post medial meniscal transection surgery measured at 1 hr to 3 hrs
Assay type: ADME, organism-based
Set-up: dose 10 mg/kg, route subcutaneous
Details: not given

| fraction unbound | SMILES |
| --- | --- |
| 0.032 | COc1ncc(-c2cc(C3=Nc4c(C(C)(C)C)nn(CCO)c4C(=O)NC3)ccc2OC)cn1 |

Tested on: not listed separately
Assay: Plasma concentration in medial meniscal transection rat osteoarthritis pain model at 10 mg/kg, sc administered on day 28 post medial meniscal transection surgery measured at 1 hr
Assay type: ADME, organism-based
Set-up: dose 10 mg/kg, route subcutaneous
Details: not given
Method in brief: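 Plasma was sampled 1 h after a single subcutaneous 10 mg/kg dose in the rat osteoarthritis pain model. Free concentration was derived using the rat plasma free fraction.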

| concentration at 1 h | SMILES |
| --- | --- |
| 2500 nM | COc1ncc(-c2cc(C3=Nc4c(C(C)(C)C)nn(CCO)c4C(=O)NC3)ccc2OC)cn1 |

Tested on: Rattus norvegicus
Assay: Analgesic activity in medial meniscal transection rat osteoarthritis pain model assessed as inhibition of change in hind paw weight distribution at 10 mg/kg, po administered on day 28 post medial meniscal transection surgery measured after 3 hrs relative to vehicle-treated control
Assay type: functional
Details: not given

| SMILES | inhibition in vivo at 10 mg/kg |
| --- | --- |
| CS(=O)(=O)c1ccc(C2=C(c3ccccc3)C(=O)OC2)cc1 [ROFECOXIB] | 79% |

Tested on: Rattus norvegicus
Assay: Analgesic activity in medial meniscal transection rat osteoarthritis pain model assessed as inhibition of change in hind paw weight distribution at 10 mg/kg, sc administered on day 28 post medial meniscal transection surgery measured after 3 hrs relative to vehicle-treated control
Assay type: functional
Details: route subcutaneous
Method in brief: (§1)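 The rats were assessed for hind paw weight distribution. On day 28 after surgery they received a single subcutaneous dose of compound or vehicle and were reassessed 1 and 3 h post dose. N = 6 rats per group, data as mean ± SEM. Significance was tested by one-way ANOVA with Dunnett's test against vehicle at the same time point, P < 0.05.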

| SMILES | inhibition in vivo at 10 mg/kg |
| --- | --- |
| CS(=O)(=O)c1ccc(C2=C(c3ccccc3)C(=O)OC2)cc1 [ROFECOXIB] | 100% |

Tested on: not listed separately
Assay: Oral bioavailability in Sprague-Dawley rat at 10 mg/kg
Assay type: ADME, organism-based
Details: in vivo
Method in brief: (§2)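 Male Sprague–Dawley rats, two animals per route. Dosing was either intravenous at 1 mg/kg or oral at 10 mg/kg. Pharmacokinetic parameters were derived from these dosings.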

| bioavailability | SMILES |
| --- | --- |
| 75% | CCC(CC)c1nn(CCO)c2c1N=C(c1ccc(-n3ccnc3C)cc1)CNC2=O |
| 78% | COc1ncc(-c2cc(C3=Nc4c(C(C)(C)C)nn(CCO)c4C(=O)NC3)ccc2OC)cn1 |
| 31% | COc1ccc(C2=Nc3c(C(C)(C)C)nn(CCCO)c3C(=O)NC2)cc1-c1cnn(C)c1 |

Tested on: not listed separately
Assay: Tmax in Sprague-Dawley rat at 10 mg/kg, po
Assay type: ADME, organism-based
Set-up: dose 10 mg/kg, route oral
Details: in vivo
Method in brief: as §2

| Tmax | SMILES |
| --- | --- |
| 135 min | CCC(CC)c1nn(CCO)c2c1N=C(c1ccc(-n3ccnc3C)cc1)CNC2=O |
| 180 min | COc1ncc(-c2cc(C3=Nc4c(C(C)(C)C)nn(CCO)c4C(=O)NC3)ccc2OC)cn1 |
| 30 min | COc1ccc(C2=Nc3c(C(C)(C)C)nn(CCCO)c3C(=O)NC2)cc1-c1cnn(C)c1 |

Tested on: not listed separately
Assay: AUC in Sprague-Dawley rat at 10 mg/kg, po
Assay type: ADME, organism-based
Set-up: dose 10 mg/kg, route oral
Details: plasma
Method in brief: as §2

| AUC | SMILES |
| --- | --- |
| 1660 ng·h/mL | CCC(CC)c1nn(CCO)c2c1N=C(c1ccc(-n3ccnc3C)cc1)CNC2=O |
| 4530 ng·h/mL | COc1ncc(-c2cc(C3=Nc4c(C(C)(C)C)nn(CCO)c4C(=O)NC3)ccc2OC)cn1 |
| 1160 ng·h/mL | COc1ccc(C2=Nc3c(C(C)(C)C)nn(CCCO)c3C(=O)NC2)cc1-c1cnn(C)c1 |

Tested on: not listed separately
Assay: Volume of distribution at steady state in Sprague-Dawley rat at 1 mg/kg, iv and 10 mg/kg, po
Assay type: ADME, organism-based
Details: in vivo, read-out: Vdss
Method in brief: as §2

| Vd | SMILES |
| --- | --- |
| 1.1 L/kg | CCC(CC)c1nn(CCO)c2c1N=C(c1ccc(-n3ccnc3C)cc1)CNC2=O |
| 3.02 L/kg | COc1ncc(-c2cc(C3=Nc4c(C(C)(C)C)nn(CCO)c4C(=O)NC3)ccc2OC)cn1 |
| 2 L/kg | COc1ccc(C2=Nc3c(C(C)(C)C)nn(CCCO)c3C(=O)NC2)cc1-c1cnn(C)c1 |

Tested on: not listed separately
Assay: Clearance in Sprague-Dawley rat at 1 mg/kg, iv and 10 mg/kg, po
Assay type: ADME, organism-based
Details: in vivo
Method in brief: as §2

| clearance | SMILES |
| --- | --- |
| 70 mL/min/kg | CCC(CC)c1nn(CCO)c2c1N=C(c1ccc(-n3ccnc3C)cc1)CNC2=O |
| 27 mL/min/kg | COc1ncc(-c2cc(C3=Nc4c(C(C)(C)C)nn(CCO)c4C(=O)NC3)ccc2OC)cn1 |
| 43 mL/min/kg | COc1ccc(C2=Nc3c(C(C)(C)C)nn(CCCO)c3C(=O)NC2)cc1-c1cnn(C)c1 |

Tested on: not listed separately
Assay: Half life in Sprague-Dawley rat at 1 mg/kg, iv
Assay type: ADME, organism-based
Set-up: dose 1 mg/kg, route intravenous
Details: in vivo
Method in brief: as §2

| half-life | SMILES |
| --- | --- |
| 31.8 min | CCC(CC)c1nn(CCO)c2c1N=C(c1ccc(-n3ccnc3C)cc1)CNC2=O |
| 90 min | COc1ncc(-c2cc(C3=Nc4c(C(C)(C)C)nn(CCO)c4C(=O)NC3)ccc2OC)cn1 |
| 43.8 min | COc1ccc(C2=Nc3c(C(C)(C)C)nn(CCCO)c3C(=O)NC2)cc1-c1cnn(C)c1 |

Tested on: not listed separately
Assay: Half life in human liver microsomes
Assay type: ADME, Microsome
Details: not given

| half-life | SMILES |
| --- | --- |
| 43 min | COc1ccc(-c2cc(C3=Nc4c(C(C)(C)C)nn(CCO)c4C(=O)NC3)ccc2OC)c(OC)c1 |
| 6.9 min | CCC(C)(C)c1nn(CCO)c2c1N=C(c1ccc(-n3ccnc3C)cc1)CNC2=O |
| 59 min | COc1ccc(C2=Nc3c(C(C)(C)C)nn(CCO)c3C(=O)NC2)cc1-c1cnn(C)c1 |
| 74 min | COc1ccc(C2=Nc3c(C(C)(C)C)nn(CCO)c3C(=O)NC2)cc1-c1cnc(N(C)C)cc1C |
| 36 min | COc1ncc(-c2cc(C3=Nc4c(C(C)(C)C)nn(CCO)c4C(=O)NC3)ccc2OC)c(OC)n1 |
| 33 min | COc1ccc(C2=Nc3c(C(C)(C)C)nn(CCO)c3C(=O)NC2)cc1-c1cnc(N2CCCC2)nc1 |
| 39 min | COc1ccc(C2=Nc3c(C(C)(C)C)nn(CCO)c3C(=O)NC2)cc1-c1cnc(N2CCOCC2)nc1 |
| 57 min | COc1ccc(-c2cc(C3=Nc4c(C(C)(C)C)nn(CCO)c4C(=O)NC3)ccc2OC)c(OC)n1 |
| 34 min | COc1ncc(-c2cc(C3=Nc4c(C(C)(C)C)nn(CCO)c4C(=O)NC3)ccc2OC)cn1 |
| 120 min | COc1ccc(C2=Nc3c(C(C)(C)C)nn(CCCO)c3C(=O)NC2)cc1-c1cnn(C)c1 |

Tested on: not listed separately
Assay: Half life in rat liver microsomes
Assay type: ADME, Microsome
Details: not given

| half-life | SMILES |
| --- | --- |
| > 60 min | COc1ncc(-c2cc(C3=Nc4c(C(C)(C)C)nn(CCO)c4C(=O)NC3)ccc2OC)cn1 |

Target: cGMP-dependent 3',5'-cyclic phosphodiesterase (Homo sapiens, UniProt O00408)
Sequence (O00408 whole entry, the tested form may be a part): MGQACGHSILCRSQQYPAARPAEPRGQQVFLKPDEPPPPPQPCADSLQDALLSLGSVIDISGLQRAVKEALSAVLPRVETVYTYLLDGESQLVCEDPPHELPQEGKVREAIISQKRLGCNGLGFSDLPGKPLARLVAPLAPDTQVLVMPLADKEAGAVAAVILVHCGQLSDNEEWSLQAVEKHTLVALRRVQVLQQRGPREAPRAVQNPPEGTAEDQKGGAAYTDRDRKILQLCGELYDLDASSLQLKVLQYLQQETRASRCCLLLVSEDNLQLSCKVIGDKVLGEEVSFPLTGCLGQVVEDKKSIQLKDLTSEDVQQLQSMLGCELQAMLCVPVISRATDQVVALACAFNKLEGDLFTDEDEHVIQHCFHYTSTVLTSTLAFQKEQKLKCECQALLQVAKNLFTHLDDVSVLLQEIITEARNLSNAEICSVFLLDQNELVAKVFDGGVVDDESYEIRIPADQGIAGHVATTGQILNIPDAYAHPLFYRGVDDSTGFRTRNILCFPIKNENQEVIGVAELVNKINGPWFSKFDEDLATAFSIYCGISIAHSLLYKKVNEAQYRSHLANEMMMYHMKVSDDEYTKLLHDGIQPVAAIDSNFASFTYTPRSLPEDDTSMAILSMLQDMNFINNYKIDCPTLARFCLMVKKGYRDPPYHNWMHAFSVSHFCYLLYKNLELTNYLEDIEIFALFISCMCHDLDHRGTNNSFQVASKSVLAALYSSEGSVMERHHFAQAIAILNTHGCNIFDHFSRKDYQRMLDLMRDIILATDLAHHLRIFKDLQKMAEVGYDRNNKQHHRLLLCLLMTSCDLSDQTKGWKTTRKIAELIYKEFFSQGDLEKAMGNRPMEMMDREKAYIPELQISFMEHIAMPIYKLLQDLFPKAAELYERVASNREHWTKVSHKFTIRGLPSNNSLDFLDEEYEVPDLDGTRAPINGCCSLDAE
Assay: Inhibition of PDE2 catalytic domain (unknown origin)
Details: not given

| IC50 | SMILES |
| --- | --- |
| 3.4 nM | COc1ccc(-c2cc(C3=Nc4c(C(C)(C)C)nn(CCO)c4C(=O)NC3)ccc2OC)c(OC)c1 |
| 6.8 nM | COc1ccc(C2=Nc3c(C(C)(C)C)nn(CCO)c3C(=O)NC2)cc1-c1cnn(C)c1 |
| 1.3 nM | COc1ccc(C2=Nc3c(C(C)(C)C)nn(CCO)c3C(=O)NC2)cc1-c1cnc(N(C)C)cc1C |
| 9.3 nM | COc1ncc(-c2cc(C3=Nc4c(C(C)(C)C)nn(CCO)c4C(=O)NC3)ccc2OC)c(OC)n1 |
| 1.2 nM | COc1ccc(C2=Nc3c(C(C)(C)C)nn(CCO)c3C(=O)NC2)cc1-c1cnc(N2CCCC2)nc1 |
| 1.4 nM | COc1ccc(C2=Nc3c(C(C)(C)C)nn(CCO)c3C(=O)NC2)cc1-c1cnc(N2CCOCC2)nc1 |
| 1.8 nM | COc1ccc(-c2cc(C3=Nc4c(C(C)(C)C)nn(CCO)c4C(=O)NC3)ccc2OC)c(OC)n1 |
| 36 nM | COc1ccc(C2=Nc3c(C(C)(C)C)nn(CCCO)c3C(=O)NC2)cc1-c1cnn(C)c1 |

Target: 3',5'-cyclic-AMP phosphodiesterase 4B (Homo sapiens, UniProt Q07343)
Sequence (Q07343 whole entry, the tested form may be a part): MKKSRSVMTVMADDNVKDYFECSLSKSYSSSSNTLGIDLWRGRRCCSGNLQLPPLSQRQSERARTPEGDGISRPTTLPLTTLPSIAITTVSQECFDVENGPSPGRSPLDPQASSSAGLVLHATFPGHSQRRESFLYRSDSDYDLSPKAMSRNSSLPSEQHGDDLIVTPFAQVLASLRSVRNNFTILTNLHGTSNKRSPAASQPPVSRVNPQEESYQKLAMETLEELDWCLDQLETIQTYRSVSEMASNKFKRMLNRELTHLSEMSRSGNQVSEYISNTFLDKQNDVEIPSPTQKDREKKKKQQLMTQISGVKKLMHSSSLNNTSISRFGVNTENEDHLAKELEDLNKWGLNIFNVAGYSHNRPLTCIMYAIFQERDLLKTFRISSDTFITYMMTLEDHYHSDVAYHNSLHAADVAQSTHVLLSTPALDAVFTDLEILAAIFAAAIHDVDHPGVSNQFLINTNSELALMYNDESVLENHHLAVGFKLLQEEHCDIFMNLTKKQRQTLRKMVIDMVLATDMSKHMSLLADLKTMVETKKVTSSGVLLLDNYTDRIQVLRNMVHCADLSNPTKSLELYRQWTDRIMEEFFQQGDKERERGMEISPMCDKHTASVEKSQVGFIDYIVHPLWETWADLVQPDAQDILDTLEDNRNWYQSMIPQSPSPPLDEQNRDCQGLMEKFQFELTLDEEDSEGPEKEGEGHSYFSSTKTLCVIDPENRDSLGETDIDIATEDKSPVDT
Assay: Inhibition of PDE4B catalytic domain (unknown origin)
Details: not given
Method in brief: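 Each IC50 is the mean of at least two independent determinations. Each curve had 10 half-log dilutions, centred near the 50% inhibition level, with each point run in duplicate.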

| IC50 | SMILES |
| --- | --- |
| 741 nM | COc1ccc(-c2cc(C3=Nc4c(C(C)(C)C)nn(CCO)c4C(=O)NC3)ccc2OC)c(OC)c1 |
| 110 nM | COc1ccc(C2=Nc3c(C(C)(C)C)nn(CCO)c3C(=O)NC2)cc1-c1cnn(C)c1 |
| 534 nM | COc1ccc(C2=Nc3c(C(C)(C)C)nn(CCO)c3C(=O)NC2)cc1-c1cnc(N(C)C)cc1C |
| 138 nM | COc1ncc(-c2cc(C3=Nc4c(C(C)(C)C)nn(CCO)c4C(=O)NC3)ccc2OC)c(OC)n1 |
| 410 nM | COc1ccc(C2=Nc3c(C(C)(C)C)nn(CCO)c3C(=O)NC2)cc1-c1cnc(N2CCCC2)nc1 |
| 265 nM | COc1ccc(C2=Nc3c(C(C)(C)C)nn(CCO)c3C(=O)NC2)cc1-c1cnc(N2CCOCC2)nc1 |
| 418 nM | COc1ccc(-c2cc(C3=Nc4c(C(C)(C)C)nn(CCO)c4C(=O)NC3)ccc2OC)c(OC)n1 |
| 562 nM | COc1ncc(-c2cc(C3=Nc4c(C(C)(C)C)nn(CCO)c4C(=O)NC3)ccc2OC)cn1 |
| 6740 nM | COc1ccc(C2=Nc3c(C(C)(C)C)nn(CCCO)c3C(=O)NC2)cc1-c1cnn(C)c1 |

Tested on: Rattus norvegicus
Assay: Analgesic activity in medial meniscal transection rat osteoarthritis pain model assessed as inhibition of change in hind paw weight distribution at 10 mg/kg, sc administered on day 28 post medial meniscal transection surgery measured after 1 hr relative to vehicle-treated control
Assay type: functional
Details: route subcutaneous
Method in brief: as §1

| SMILES | inhibition in vivo at 10 mg/kg |
| --- | --- |
| COc1ncc(-c2cc(C3=Nc4c(C(C)(C)C)nn(CCO)c4C(=O)NC3)ccc2OC)cn1 | 79% |

Tested on: Rattus norvegicus
Assay: Analgesic activity in medial meniscal transection rat osteoarthritis pain model assessed as inhibition of change in hind paw weight distribution at 10 mg/kg, po administered on day 28 post medial meniscal transection surgery measured after 1 hr relative to vehicle-treated control
Assay type: functional
Details: not given

| SMILES | inhibition in vivo at 10 mg/kg |
| --- | --- |
| COc1ncc(-c2cc(C3=Nc4c(C(C)(C)C)nn(CCO)c4C(=O)NC3)ccc2OC)cn1 | 44% |
